# Compound activity (PubChem BioAssay)
# core dimer inh – HCV core protein dimerization inhibition | TR-FRET GST/Flag-core106 dimerization, 1536-well | inhibition, % at 5 µM | hit rate 0.33% among 300,000 | AID 1899;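 active means inhibition above the mean of all tested compounds plus 3 SD, set per screening campaign, cut at about 45% in these data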
#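 assay system = GST-tagged and Flag-tagged HCV core protein residues 1-106 | controls = unlabelled core106 and no-GST-core106 wells | incubation = compound-protein-antibody incubation 4 h at 22.5 °C | probe or stimulus = Eu donor and XL665 acceptor anti-tag antibodies | read-out = % inhibition based on acceptor/donor emission ratio | signal = TR-FRET 671 and 617 nm emission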
# rCAG binder – molecules binding r(CAG) RNA repeats. hit rate 1.3% among 370,000. AID 651821. inhibition, % at 3 µM. r(CAG) RNA repeat, TO-PRO-1 dye displacement fluorescence;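 active means inhibition above the plate cutoff, the mean of all test compounds on that plate plus 3 SD, cut at about 35% in these data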;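 further: 0% = DMSO alone and 100% = 100 µM mitoxantrone as full dye displacement; higher means more dye released from RNA so lower well fluorescence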
# NS3 helicase inh – inhibitors of Hepatitis C virus NS3 helicase | NS3 helicase DNA unwinding, Cy5 molecular beacon fluorescence | inhibition, % at 10.9 µM | hit rate 0.56% among 290,000;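 active means inhibition above the mean of all tested compounds plus 3 SD, set per campaign, cut at about 35% in these data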;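 further: 0% = DMSO wells and 100% = thioflavine S control wells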
#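 System: NS3 helicase fragment of HCV / Schedule: 1 h at 25 °C / Control set: DMSO alone as 0% and 110 µM thioflavine S as 100% / Reagent: Cy5/quencher beacon DNA duplex and ATP to start / Technique: Cy5 fluorescence / Replication: singlicate / Evaluation: % inhibition of end-to-start signal ratio versus controls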
# TAAR1 agonist – human TAAR1 agonism | hit rate 0.99% among 360,000 | activation, % at 3 µM | CHO RD-HGA16 TAAR1, Fluo-8 calcium fluorescence; vehicle wells 0%, saturating PEA agonist 100%;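 active means activation above the mean activation of all test compounds in the run plus 3 SD, cut at about 38% in these data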
# Target sequence (Q96RJ0 whole entry, looked up): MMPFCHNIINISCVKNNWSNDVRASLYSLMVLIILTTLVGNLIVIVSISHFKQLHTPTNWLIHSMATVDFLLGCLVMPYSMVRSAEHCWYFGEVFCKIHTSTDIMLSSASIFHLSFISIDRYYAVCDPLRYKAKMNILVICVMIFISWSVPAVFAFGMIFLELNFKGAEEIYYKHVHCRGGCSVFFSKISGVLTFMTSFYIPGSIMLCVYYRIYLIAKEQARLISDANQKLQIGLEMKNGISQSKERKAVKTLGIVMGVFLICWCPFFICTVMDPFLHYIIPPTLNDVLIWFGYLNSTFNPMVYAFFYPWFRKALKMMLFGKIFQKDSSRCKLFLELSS
#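 Test system: RD-HGA16 (CHO) cells co-expressing Gα16 and hTAAR1; dosing: one-point dosing at 3 µM (nominal); timing: 17-24 h seeding, 75 min 37 °C dye, 30 min RT; signal: kinetic Fluo-8 calcium fluorescence; read-out basis: % activation relative to PEA EC100 response; controls: DMSO and PEA EC100; replicates: n 1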
# TAAR1 antag – antagonists of human TAAR1; Q96RJ0; CHO RD-HGA16 TAAR1, Fluo-8 calcium fluorescence, antagonist; inhibition, % at 3 µM; hit rate 1.5% among 360,000; AID 624466;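 active means inhibition above a per-plate cutoff, the mean inhibition of test compounds on that plate plus 3 SD, cut at about 49% in these data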;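 further: 0% = DMSO plus EC80 beta-PEA response and 100% = DMSO alone without agonist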
#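 Assay system: CHO-derived RD-HGA16 cells stably expressing human TAAR1 plus Gα16. Timing: 140 s kinetic read after compound, 140 s after agonist. Technique: kinetic Fluo-8 calcium fluorescence measurement. Measure: % inhibition of agonist calcium response.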
# TAAR1 nonsel count – nonselective antagonist in TAAR1 antagonist counter-screen. shares compounds with TAAR1 antag. counterscreen cell line, calcium fluorescence, antagonist mode. inhibition, % at 3 µM. hit rate 77% among 2,400. AID 651780; in the data active means inhibition above about 22%;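 further: CHO-Ga16 host cells stimulated with ATP at an EC80 level; 0% = agonist EC80 plus vehicle and 100% = vehicle without agonist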
# TAAR1 ant conf – confirmation of human TAAR1 antagonists; shares compounds with TAAR1 antag; TAAR1-expressing cells, fluorescence antagonist read-out; inhibition, % at 3 µM; hit rate 40% among 2,400; AID 651785; in the data active means inhibition above about 49%;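 further: CHO-Ga16 host cells challenged with agonist PEA near its EC80; 0% = agonist at EC80 plus vehicle and 100% = vehicle with no agonist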
# Ga16 nonsel ag – nonselective Ga16 agonist in TAAR1 antagonist counter-screen. shares compounds with TAAR1 antag. Ga16-expressing cells, calcium fluorescence, agonist counterscreen. activation, % at 3 µM. hit rate 18% among 2,400. AID 651953; in the data active means activation above about 12%;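 further: 0% = vehicle wells and 100% = saturating stimulus response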
# TAAR1 ag counter – activates human TAAR1 in antagonist counter-screen; shares compounds with TAAR1 antag; hTAAR1 cell line, fluorescence activation, agonist mode; activation, % at 3 µM; hit rate 2% among 2,400; AID 651955; in the data active means activation above about 37%;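 further: CHO cells stably expressing TAAR1 with calcium dye readout; 0% = DMSO vehicle and 100% = full agonist response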
# Numbers without * were called inactive; · = no result shown. Shown are actives, neighbours in structure and some others; about 3.7% of the full set was active somewhere.
SMILES,core dimer inh,rCAG binder,NS3 helicase inh,TAAR1 agonist,TAAR1 antag,TAAR1 nonsel count,TAAR1 ant conf,Ga16 nonsel ag,TAAR1 ag counter
COc1cc(/C=N/NC(=O)c2cc(-c3ccccc3OC(C)C)nc3ccccc23)ccc1O,8,15,-8,8,57*,13,42,9,13
Cc1cc(C(=O)COC(=O)c2ccc(O)cc2)c(C)n1CCc1ccc(F)cc1,6,9,13,36,20,·,·,·,·
COc1ccc2c(c1)C(SCC(=O)NCCc1ccc(Cl)cc1)CC(C)(C)O2 (configuration not stated),-2,2,-11,6,62*,18,43,6,35
C/C(=N\Nc1cc(C)nc(-c2ccccc2O)n1)c1ccccc1O,2,4,-4,6,59*,30*,43,7,3
COc1ccc(SCC(=O)c2cc(C)c(OC(=S)N(C)C)c(C)c2)cc1,-3,7,-5,8,74*,31*,46,4,5
N#CCC[C@H]1CC[C@]2(CCCN(C(=O)c3ccc4ccccc4n3)C2)O1,·,1,·,·,·,·,·,·,·
C=CCn1c(COc2ccccc2)nnc1SCC(=O)c1ccc(-c2ccccc2)cc1,·,12,·,·,·,·,·,·,·
O=C(NCc1ccc(F)cc1)C(c1ccccc1)N(C(=O)c1csnn1)c1ccccc1 (configuration not stated),7,-5,-1,21,59*,29*,59*,19*,22
CCOC(=O)N1CCN(C(=O)C[C@H]2C[C@@]3(C(=O)OC)C(=C[C@H](C4CCCC4)O[C@@H]3C)N(CCc3ccc(OC)c(OC)c3)C2=O)CC1,·,3,·,·,·,·,·,·,·
COC(=O)C[C@@H]1CC[C@H]2[C@H](COc3ccc(NC(=O)C4CCC4)cc3C(=O)N2C)O1,·,2,·,·,·,·,·,·,·
COc1cc(/C=C2/SC(=S)N(C)C2=O)ccc1OC(=O)c1ccco1,-16,2,-4,7,19,·,·,·,·
CCN1C(=O)c2cccc3c(S(=O)(=O)N(C(=O)c4cccnc4)c4ccc(OC)cc4)ccc1c23,2,0,-1,14,67*,31*,54*,8,9
COC(=O)c1cc(-c2cc(Cl)ccc2OC)c(=O)n2c1CCC2,·,0,·,·,·,·,·,·,·
COc1cccc2cc(CC(=O)c3cc(C)ccc3C)c(=O)oc12,16,9,0,10,58*,29*,49*,6,4
COc1ccc(CSc2nnc(SCC(=O)Nc3ccc4c(c3)OCO4)s2)cc1,·,6,·,·,·,·,·,·,·
CCc1noc(C)c1C(=O)Nc1nc(-c2ccc(OC)c(OC)c2)cs1,3,0,·,8,41,·,·,·,·
COc1ccc(C=CC(=O)c2ccc(OC)c(OC)c2O)cc1OC,·,2,·,19,-11,·,·,·,·
CCOC(=O)Cn1cc(CN2C(C(=O)OC)CN(Cc3ccc(OC)cc3)CCS2(=O)=O)nn1 (configuration not stated),·,0,·,·,·,·,·,·,·
CC(C(=O)Nc1ccc(C(=O)O)c(O)c1)N1C(=O)/C(=C\c2ccco2)SC1=S (configuration not stated),2,·,24,·,·,·,·,·,·
CCOC(=O)c1c(NC(=O)COc2ccccc2C#N)sc2c1CC(C)(C)NC2(C)C,1,-7,-75,22,74*,28*,46,14*,16
N#Cc1nc(Nc2cccc(Cl)c2)c2ncn(C3CCCC3)c2n1,·,4,·,19,75*,22*,32,2,2
C=CCN1C[C@H](COC(=O)c2cccc(OC)c2)Oc2cccc(F)c2S1(=O)=O,·,1,·,9,79*,41*,56*,12*,9
